Experimental data published in ChEMBL document CHEMBL4118021, “Studies of TAK1-centered polypharmacology with novel covalent TAK1 inhibitors” (Bioorg Med Chem, 2017).
The source made the active and inactive calls. The rule behind the calls is not given here.

Key:
[1] = biological target: Mitogen-activated protein kinase 7 (Homo sapiens) (UniProt Q13164); assay: Inhibition of Erk5 in human SKCO1 cells at 1 uM after 4 hrs using biotin labeled DLKPSNLLVNENCELK probe by mass-spectrometric analysis relative to control; format: cell-based
[2] = biological target: Platelet-derived growth factor receptor alpha (Homo sapiens) (UniProt P16234); assay: Inhibition of human PDGFRA (575 to 1002 residues) expressed in mammalian expression system assessed as enzyme activity at 10 uM by KINOMEScan assay relative to control; set-up: scale not given: the % may be the effect or the level left
Procedure, shortened: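 In vitro ATP-site competition binding assay across a panel of 456 kinases, with compound tested at 1 and 10 μM.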

[3] = biological target: T1, Dual specificity mitogen-activated protein kinase kinase 5 (Homo sapiens) (UniProt Q13163); assay: Inhibition of MAP2K5 in human SKCO1 cells at 1 uM after 4 hrs using biotin labeled DVKPSNMLVNTR probe by mass-spectrometric analysis relative to control; format: cell-based
T1 sequence (whole entry): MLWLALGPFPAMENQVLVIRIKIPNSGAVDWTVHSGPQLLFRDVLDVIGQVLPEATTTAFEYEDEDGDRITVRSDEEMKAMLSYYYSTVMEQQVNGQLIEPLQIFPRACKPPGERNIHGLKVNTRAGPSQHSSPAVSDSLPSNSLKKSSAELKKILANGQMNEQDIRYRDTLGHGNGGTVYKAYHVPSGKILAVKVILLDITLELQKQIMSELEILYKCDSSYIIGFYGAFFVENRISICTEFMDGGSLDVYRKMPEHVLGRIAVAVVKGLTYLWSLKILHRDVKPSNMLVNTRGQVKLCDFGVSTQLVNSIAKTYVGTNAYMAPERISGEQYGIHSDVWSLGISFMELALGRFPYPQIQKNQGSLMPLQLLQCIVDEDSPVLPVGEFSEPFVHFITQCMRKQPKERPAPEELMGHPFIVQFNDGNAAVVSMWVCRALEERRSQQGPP

[4] = biological target: Tyrosine-protein kinase ZAP-70 (Homo sapiens) (UniProt P43403); assay: Inhibition of ZAP70 in human SKCO1 cells at 1 uM after 4 hrs using biotin labeled ISDFGLSKALGADDSYYTAR probe by mass-spectrometric analysis relative to control; format: cell-based
[5] = test system: PANC-1; assay: Antiproliferative activity against human PANC1 cells harboring KRAS G12D mutant after 72 hrs by CellTiter-Glo assay; format: functional, cell-based; conditions: PANC-1, 72 h
[6] = biological target: Phosphatidylinositol 3-kinase catalytic subunit type 3 (Homo sapiens) (UniProt Q8NEB9); assay: Inhibition of PIK3C3 in human SKCO1 cells at 1 uM after 4 hrs using biotin labeled TEDGGKYPVIFKHGDDLRQDQLILQIISLMDK probe by mass-spectrometric analysis relative to control; format: cell-based
[7] = biological target: ATP-dependent RNA helicase DHX15 (Homo sapiens) (UniProt O43143); assay: Binding affinity to DHX15 in human NCI-H358 cells at 1 uM by mass spectrometry based pull down assay; format: cell-based
[8] = biological target: 80S Ribosome (Homo sapiens) (UniProt P08865+P42677+P62753+P15880+P23396+P61247+P62701+P22090+P46782+P62081+P62241+P46781+P46783+P62280+P25398+P62277+P62263+P62841+P62244+P62249+P08708+P62269+P39019+P60866+P63220+P62266+P62847+P62851+P62854+P62979+P62857+P62273+P62861+P39023+P36578+P46777+Q02878+P18124+P62424+P62917+P32969+P27635+P62906+P62913+P30050+P26373+P40429+P50914+P61313+P18621+Q07020+Q02543+P84098+P46778+P35268+P62829+P62750+P83731+P61254+P61353+P46776+P46779+P47914+P62888+P62899+P62910+P49207+P42766+P18077+Q9Y3U8+P83881+P61927+P61513+P63173+P62891+P62945+P05388+P05386); assay: Binding affinity to RPL8 in human NCI-H23 cells at 1 uM by mass spectrometry based pull down assay; format: cell-based
[9] = biological target: Tubulin beta-2A chain (Homo sapiens) (UniProt Q13885); assay: Binding affinity to TUBB2A in human NCI-H358 cells at 1 uM by mass spectrometry based pull down assay; format: cell-based
[10] = biological target: Proteasome activator complex subunit 2 (Homo sapiens) (UniProt Q9UL46); assay: Binding affinity to PSME2 in human NCI-H358 cells at 1 uM by mass spectrometry based pull down assay; format: cell-based
[11] = biological target: Mitogen-activated protein kinase 14 (Homo sapiens) (UniProt Q16539); assay: Inhibition of p38a in human SKCO1 cells at 1 uM after 4 hrs using biotin labeled DLKPSNLAVNEDCELK probe by mass-spectrometric analysis relative to control; format: cell-based
Procedure, shortened: (§1)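 Live SK-CO-1 cells exposed to compound at 1 μM or DMSO for 4 h (KiNativ). Lysates then labeled with lysine-reactive ATP/ADP-biotin probe, and probe-labeled kinase peptides quantified by mass spectrometry. Percent inhibition of probe-dependent recovery calculated relative to DMSO-treated cells.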

[12] = biological target: Mitogen-activated protein kinase 10 (Homo sapiens) (UniProt P53779); assay: Inhibition of JNK3 in human SKCO1 cells at 1 uM after 4 hrs using biotin labeled DLKPSNIVVK probe by mass-spectrometric analysis relative to control; format: cell-based
[13] = biological target: Mitogen-activated protein kinase 9 (Homo sapiens) (UniProt P45984); assay: Inhibition of JNK2 in human SKCO1 cells at 1 uM after 4 hrs using biotin labeled DLKPSNIVVK probe by mass-spectrometric analysis relative to control; format: cell-based
[14] = biological target: Tyrosine-protein kinase Lck (Homo sapiens) (UniProt P06239); assay: Inhibition of LCK in human SKCO1 cells at 1 uM after 4 hrs using biotin labeled EGAKFPIKWTAPEAINYGTFTIK probe by mass-spectrometric analysis relative to control; format: cell-based
[15] = test system: MAP4K2 / germinal center kinase (Homo sapiens); assay: Inhibition of GCK in human SKCO1 cells at 1 uM after 4 hrs using biotin labeled DIKGANLLLTLQGDVK probe by mass-spectrometric analysis relative to control
[16] = biological target: SRSF protein kinase 1 (Homo sapiens) (UniProt Q96SB4); assay: Inhibition of SRPK1 in human SKCO1 cells at 1 uM after 4 hrs using biotin labeled IIHTDIKPENILLSVNEQYIR probe by mass-spectrometric analysis relative to control; format: cell-based; procedure, shortened: as §1
[17] = biological target: Inhibitor of nuclear factor kappa-B kinase subunit alpha (Homo sapiens) (UniProt O15111); assay: Inhibition of IKKa in human SKCO1 cells at 1 uM after 4 hrs using biotin labeled DLKPENIVLQDVGGK probe by mass-spectrometric analysis relative to control; format: cell-based
[18] = biological target: Tyrosine-protein kinase Fyn (Homo sapiens) (UniProt P06241); assay: Inhibition of FYN in human SKCO1 cells at 1 uM after 4 hrs using biotin labeled VAIKTLKPGTMSPESFLEEAQIMK probe by mass-spectrometric analysis relative to control; format: cell-based

Sequence of Tyrosine-protein kinase ZAP-70 (Homo sapiens) (P43403 whole entry): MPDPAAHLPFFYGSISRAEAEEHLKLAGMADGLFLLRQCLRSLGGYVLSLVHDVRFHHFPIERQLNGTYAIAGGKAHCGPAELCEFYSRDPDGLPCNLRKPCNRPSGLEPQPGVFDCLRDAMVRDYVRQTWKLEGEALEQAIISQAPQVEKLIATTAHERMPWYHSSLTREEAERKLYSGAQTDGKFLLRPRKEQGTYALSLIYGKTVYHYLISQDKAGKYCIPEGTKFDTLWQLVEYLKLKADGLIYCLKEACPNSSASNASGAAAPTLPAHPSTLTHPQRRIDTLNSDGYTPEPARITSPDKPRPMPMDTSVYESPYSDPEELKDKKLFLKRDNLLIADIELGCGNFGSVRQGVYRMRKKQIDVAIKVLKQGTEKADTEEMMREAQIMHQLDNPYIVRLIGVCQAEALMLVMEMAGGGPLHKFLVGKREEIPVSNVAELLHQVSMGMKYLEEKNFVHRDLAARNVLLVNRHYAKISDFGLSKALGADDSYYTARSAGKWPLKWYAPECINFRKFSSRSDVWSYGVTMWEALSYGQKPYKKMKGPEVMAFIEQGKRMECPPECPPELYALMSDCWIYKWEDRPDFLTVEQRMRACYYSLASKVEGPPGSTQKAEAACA
Sequence of Tyrosine-protein kinase Lck (Homo sapiens) (P06239 2-509 limits assumed): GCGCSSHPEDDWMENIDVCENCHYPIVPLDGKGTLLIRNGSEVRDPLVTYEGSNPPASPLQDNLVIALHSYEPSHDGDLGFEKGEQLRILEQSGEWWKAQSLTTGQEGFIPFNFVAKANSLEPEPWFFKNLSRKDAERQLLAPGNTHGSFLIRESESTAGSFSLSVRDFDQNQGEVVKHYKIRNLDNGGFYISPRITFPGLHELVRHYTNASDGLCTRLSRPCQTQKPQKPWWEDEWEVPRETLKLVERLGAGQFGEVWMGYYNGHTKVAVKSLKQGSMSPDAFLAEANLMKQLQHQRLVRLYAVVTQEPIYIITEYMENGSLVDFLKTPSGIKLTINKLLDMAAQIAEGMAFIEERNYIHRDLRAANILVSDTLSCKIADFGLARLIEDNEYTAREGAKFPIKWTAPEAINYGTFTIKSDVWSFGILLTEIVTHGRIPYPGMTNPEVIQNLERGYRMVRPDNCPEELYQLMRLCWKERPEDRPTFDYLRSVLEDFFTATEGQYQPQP
Sequence of Phosphatidylinositol 3-kinase catalytic subunit type 3 (Homo sapiens) (Q8NEB9 whole entry): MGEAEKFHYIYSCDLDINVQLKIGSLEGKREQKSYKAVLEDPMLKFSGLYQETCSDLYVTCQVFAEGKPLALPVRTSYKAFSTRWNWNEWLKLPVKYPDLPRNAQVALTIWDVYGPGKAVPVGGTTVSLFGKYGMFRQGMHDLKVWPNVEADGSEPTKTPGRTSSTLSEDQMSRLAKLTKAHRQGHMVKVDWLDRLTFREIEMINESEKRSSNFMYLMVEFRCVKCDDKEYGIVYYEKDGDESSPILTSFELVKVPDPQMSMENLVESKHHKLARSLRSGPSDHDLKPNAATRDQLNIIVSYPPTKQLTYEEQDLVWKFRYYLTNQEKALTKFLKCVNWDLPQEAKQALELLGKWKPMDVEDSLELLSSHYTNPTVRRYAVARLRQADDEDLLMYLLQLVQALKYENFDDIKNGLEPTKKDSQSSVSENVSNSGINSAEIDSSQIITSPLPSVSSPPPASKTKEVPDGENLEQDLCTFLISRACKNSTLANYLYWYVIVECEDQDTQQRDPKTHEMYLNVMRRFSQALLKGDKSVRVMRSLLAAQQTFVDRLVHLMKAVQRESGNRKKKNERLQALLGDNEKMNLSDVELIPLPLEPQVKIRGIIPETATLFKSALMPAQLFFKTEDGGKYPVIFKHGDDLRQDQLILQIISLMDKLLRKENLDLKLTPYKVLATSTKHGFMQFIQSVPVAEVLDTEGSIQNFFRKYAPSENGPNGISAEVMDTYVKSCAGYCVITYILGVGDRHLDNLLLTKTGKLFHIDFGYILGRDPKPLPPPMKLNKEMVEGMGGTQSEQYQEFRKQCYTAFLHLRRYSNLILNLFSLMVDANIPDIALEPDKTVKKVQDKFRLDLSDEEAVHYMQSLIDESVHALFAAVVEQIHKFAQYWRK
Sequence of Mitogen-activated protein kinase 7 (Homo sapiens) (Q13164 2-816 limits assumed): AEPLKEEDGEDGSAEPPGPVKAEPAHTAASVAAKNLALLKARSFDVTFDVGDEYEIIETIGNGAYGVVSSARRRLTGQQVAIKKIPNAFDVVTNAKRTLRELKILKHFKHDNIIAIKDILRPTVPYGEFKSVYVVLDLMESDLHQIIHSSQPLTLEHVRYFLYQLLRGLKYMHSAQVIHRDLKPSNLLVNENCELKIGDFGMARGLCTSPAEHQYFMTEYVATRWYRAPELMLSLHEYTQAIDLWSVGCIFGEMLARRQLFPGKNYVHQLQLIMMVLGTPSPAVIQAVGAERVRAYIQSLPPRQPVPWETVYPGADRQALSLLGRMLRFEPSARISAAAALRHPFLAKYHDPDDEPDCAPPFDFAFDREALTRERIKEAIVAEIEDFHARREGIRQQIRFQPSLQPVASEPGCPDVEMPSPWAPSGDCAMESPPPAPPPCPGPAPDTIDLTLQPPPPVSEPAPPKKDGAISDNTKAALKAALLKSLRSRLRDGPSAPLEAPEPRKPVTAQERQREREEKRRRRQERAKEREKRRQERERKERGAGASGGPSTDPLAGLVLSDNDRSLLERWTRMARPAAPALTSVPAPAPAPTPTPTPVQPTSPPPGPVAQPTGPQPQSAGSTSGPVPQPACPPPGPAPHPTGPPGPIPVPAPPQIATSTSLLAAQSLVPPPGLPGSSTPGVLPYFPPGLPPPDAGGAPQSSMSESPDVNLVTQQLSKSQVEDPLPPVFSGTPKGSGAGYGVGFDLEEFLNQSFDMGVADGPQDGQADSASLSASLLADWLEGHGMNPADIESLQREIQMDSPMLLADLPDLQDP
Sequence of Mitogen-activated protein kinase 10 (Homo sapiens) (P53779 whole entry): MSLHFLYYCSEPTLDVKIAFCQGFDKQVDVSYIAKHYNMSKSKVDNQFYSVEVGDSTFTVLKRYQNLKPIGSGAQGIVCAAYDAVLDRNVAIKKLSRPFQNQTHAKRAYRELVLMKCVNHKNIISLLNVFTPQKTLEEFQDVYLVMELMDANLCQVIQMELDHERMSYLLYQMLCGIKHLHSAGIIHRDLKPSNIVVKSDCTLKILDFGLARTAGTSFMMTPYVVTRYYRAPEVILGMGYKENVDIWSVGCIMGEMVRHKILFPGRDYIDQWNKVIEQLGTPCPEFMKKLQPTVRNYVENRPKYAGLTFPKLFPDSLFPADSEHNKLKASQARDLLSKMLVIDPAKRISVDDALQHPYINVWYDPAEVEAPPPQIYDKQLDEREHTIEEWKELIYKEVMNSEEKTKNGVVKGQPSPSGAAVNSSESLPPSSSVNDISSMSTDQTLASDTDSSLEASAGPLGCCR
Sequence of Mitogen-activated protein kinase 9 (Homo sapiens) (P45984 whole entry, looked up): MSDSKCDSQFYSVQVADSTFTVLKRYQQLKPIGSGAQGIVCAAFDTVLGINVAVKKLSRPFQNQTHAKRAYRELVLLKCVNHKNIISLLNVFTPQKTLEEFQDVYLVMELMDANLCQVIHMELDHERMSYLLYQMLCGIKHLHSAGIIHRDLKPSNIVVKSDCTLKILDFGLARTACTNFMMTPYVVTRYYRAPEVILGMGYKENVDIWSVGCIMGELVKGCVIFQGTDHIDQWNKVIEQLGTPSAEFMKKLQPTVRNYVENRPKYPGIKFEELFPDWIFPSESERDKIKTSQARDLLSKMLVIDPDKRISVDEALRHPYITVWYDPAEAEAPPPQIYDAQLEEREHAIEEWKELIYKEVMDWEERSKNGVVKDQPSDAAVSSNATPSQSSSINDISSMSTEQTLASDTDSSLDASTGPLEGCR
Sequence of Inhibitor of nuclear factor kappa-B kinase subunit alpha (Homo sapiens) (O15111 whole entry): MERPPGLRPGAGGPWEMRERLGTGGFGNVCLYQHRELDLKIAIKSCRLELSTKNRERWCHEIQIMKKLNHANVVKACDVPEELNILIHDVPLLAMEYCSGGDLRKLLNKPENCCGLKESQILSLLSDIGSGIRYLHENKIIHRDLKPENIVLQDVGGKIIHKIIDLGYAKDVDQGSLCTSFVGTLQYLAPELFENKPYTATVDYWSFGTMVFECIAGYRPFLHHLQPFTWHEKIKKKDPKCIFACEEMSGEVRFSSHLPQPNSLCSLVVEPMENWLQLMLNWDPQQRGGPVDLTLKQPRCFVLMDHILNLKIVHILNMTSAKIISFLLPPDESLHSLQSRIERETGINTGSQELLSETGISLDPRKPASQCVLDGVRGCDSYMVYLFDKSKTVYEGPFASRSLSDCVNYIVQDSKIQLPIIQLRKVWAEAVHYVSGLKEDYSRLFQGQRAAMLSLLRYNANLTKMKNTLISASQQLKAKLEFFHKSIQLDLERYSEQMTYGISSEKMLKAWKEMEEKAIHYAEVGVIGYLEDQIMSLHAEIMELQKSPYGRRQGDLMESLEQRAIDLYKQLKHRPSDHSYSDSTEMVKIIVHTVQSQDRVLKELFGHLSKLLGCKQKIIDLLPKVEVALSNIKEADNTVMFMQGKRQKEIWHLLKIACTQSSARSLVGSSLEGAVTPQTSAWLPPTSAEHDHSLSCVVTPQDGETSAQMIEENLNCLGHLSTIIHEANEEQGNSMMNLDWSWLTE
Sequence of Mitogen-activated protein kinase 14 (Homo sapiens) (Q16539 whole entry): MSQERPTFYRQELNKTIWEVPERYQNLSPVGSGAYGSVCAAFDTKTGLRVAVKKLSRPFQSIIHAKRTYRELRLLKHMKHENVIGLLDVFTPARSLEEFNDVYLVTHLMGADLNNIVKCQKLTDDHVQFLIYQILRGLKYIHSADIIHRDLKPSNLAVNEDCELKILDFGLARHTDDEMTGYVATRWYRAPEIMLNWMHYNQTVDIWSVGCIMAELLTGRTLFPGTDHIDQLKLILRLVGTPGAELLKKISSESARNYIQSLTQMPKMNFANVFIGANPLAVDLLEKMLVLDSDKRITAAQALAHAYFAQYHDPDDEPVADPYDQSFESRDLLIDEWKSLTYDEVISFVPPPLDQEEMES

| Activity [7] | Activity [8] | Activity [9] | Activity [10] | SMILES | inhibition [1] | Activity [2] | inhibition [3] | inhibition [4] | IC50 [5] | inhibition [6] | inhibition [11] | inhibition [12] | inhibition [13] | inhibition [14] | inhibition [15] | inhibition [16] | inhibition [17] | inhibition [18] |
| --- | --- | --- | --- | --- | --- | --- | --- | --- | --- | --- | --- | --- | --- | --- | --- | --- | --- | --- |
| – | – | – | – | COc1cc(O)c2c(c1)/C=C/C[C@H](O)[C@H](O)C(=O)/C=C\C[C@H](C)OC2=O | 12.4% | 1.4% | 86.8% | 63.6% | 2.5 µM | 15.1% | – | – | – | – | – | – | – | – |
| Active | Active | Active | Active | C=CC(=O)Nc1ccccc1Nc1nc(Nc2ccc(N3CCN(CCOCCOCCOCCNC(=O)CCCC[C@@H]4SC[C@@H]5NC(=O)N[C@@H]54)CC3)cc2)ncc1Cl | – | – | – | – | – | – | – | – | – | – | – | – | – | – |
| – | – | – | – | C=CC(=O)Nc1ccccc1Nc1nc(Nc2ccc(N3CCN(C)CC3)cc2)ncc1Cl | – | – | 38.1% | – | – | 21.1% | -7.7% | 70% | 70% | 0% | 37.1% | 2.9% | 4.9% | 8.3% |
| – | – | – | – | C=CC(=O)Nc1ccccc1Oc1nc(Nc2cnn(CCOC)c2)ncc1Cl | 11.6% | – | – | 34.1% | 5.61 µM | – | -3.3% | 0.8% | 0.8% | -2.7% | 34.3% | -6.1% | 8.1% | – |
